Results published in ChEMBL document CHEMBL1828552, “Synthesis and studies of novel 2-(4-cyano-3-trifluoromethylphenyl amino)-4-(quinoline-4-yloxy)-6-(piperazinyl/piperidinyl)-s-triazines as potential antimicrobial, antimycobacterial and anticancer agents” (2011).
Converted amounts (≈) assume the structure as drawn.

What was measured:
Aspergillus niger [1] = assay: Antifungal activity against 10^5 CFU/mL Aspergillus niger MTCC 282 after 48 hrs by agar streak dilution method; format: functional; details: MTCC 282, 48 h
In short: (§1)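 Agar streak dilution for fungi. Stock 100 µg/mL in DMSO; graded amounts were mixed into molten Sabouraud dextrose agar and poured at 4–5 mm depth. Serial dilutions ran over […]. About 10⁵ CFU/mL inoculum was applied, with incubation at 37 ± 1 °C for 48 h. MIC was read from the dilution series.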

Proteus vulgaris [2] = assay: Antibacterial activity against 10^5 CFU/mL Proteus vulgaris MTCC 1771 after 24 hrs by disc diffusion technique; format: functional
In short: (§2)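 Disc diffusion on Mueller–Hinton agar poured 5 mm deep. The surface was swabbed with a 10⁵ CFU/mL […] suspension. Filter-paper discs 6.25 mm in diameter were soaked in compound in DMSO and placed on the agar. Plates were incubated 24 h at 37 ± 1 °C, and the inhibition zone was measured in mm. A DMSO disc served as blank.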

Pseudomonas aeruginosa [3] = assay: Antibacterial activity against 10^5 CFU/mL Pseudomonas aeruginosa MTCC 741 after 24 hrs by disc diffusion technique; format: functional; in short: as §2
Aspergillus fumigatus [4] = assay: Antifungal activity against 10^5 CFU/mL Aspergillus fumigatus MTCC 343 after 48 hrs by disc diffusion technique; format: functional
Salmonella typhi [5] = assay: Antibacterial activity against 10^5 CFU/mL Salmonella typhi MTCC 733 after 24 hrs by agar streak dilution method; format: functional, Salmonella enterica subsp. enterica serovar Typhi; details: Salmonella enterica, MTCC 733, 24 h
Escherichia coli [6] = assay: Antibacterial activity against 10^5 CFU/mL Escherichia coli MTCC 739 after 24 hrs by disc diffusion technique; format: functional; in short: as §2
Aspergillus niger [7] = assay: Antifungal activity against 10^5 CFU/mL Aspergillus niger MTCC 282 after 48 hrs by disc diffusion technique; format: functional
Pseudomonas aeruginosa [8] = assay: Antibacterial activity against 10^5 CFU/mL Pseudomonas aeruginosa MTCC 741 after 24 hrs by agar streak dilution method; format: functional; details: MTCC 741, 24 h
In short: (§3)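 Agar streak dilution. Stock 100 µg/mL in DMSO; graded amounts were mixed into molten nutrient agar and poured at 4–5 mm depth. Plates carried serial dilutions over […]. About 10⁵ CFU/mL of each bacterium was applied, and plates were incubated at 37 ± 1 °C for 24 h. MIC was read from the dilution series.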

Staphylococcus aureus [9] = assay: Antibacterial activity against 10^5 CFU/mL Staphylococcus aureus MTCC 96 after 24 hrs by agar streak dilution method; format: functional; details: MTCC 96, 24 h; in short: as §3
Shigella flexneri [10] = assay: Antibacterial activity against 10^5 CFU/mL Shigella flexneri MTCC 1457 after 24 hrs by disc diffusion technique; format: functional; in short: as §2
Proteus vulgaris [11] = assay: Antibacterial activity against 10^5 CFU/mL Proteus vulgaris MTCC 1771 after 24 hrs by agar streak dilution method; format: functional; details: MTCC 1771, 24 h; in short: as §3
Candida albicans [12] = assay: Antifungal activity against 10^5 CFU/mL Candida albicans MTCC 183 after 48 hrs by agar streak dilution method; format: functional; details: MTCC 183, 48 h; in short: as §1
Bacillus cereus [13] = assay: Antibacterial activity against 10^5 CFU/mL Bacillus cereus MTCC 619 after 24 hrs by disc diffusion technique; format: functional; in short: as §2
Staphylococcus aureus [14] = assay: Antibacterial activity against 10^5 CFU/mL Staphylococcus aureus MTCC 96 after 24 hrs by disc diffusion technique; format: functional; in short: as §2
DU-145 = assay: Cytotoxicity against […] human DU145 cells after 48 hrs by SRB assay; format: functional; details: DU-145, 48 h
In short: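 SRB assay in DU-145 cells grown in RPMI 1640 with 10% FBS and 2 mM L-glutamine. Cells were plated and held 24 h before addition of four 10-fold concentrations. After 48 h, cells were TCA-fixed, stained with 0.4% SRB and read at 540 nm. GI50, TGI and LC50 were derived against time-zero and control wells; each value is the mean of three experiments.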

Klebsiella pneumoniae [15] = assay: Antibacterial activity against 10^5 CFU/mL Klebsiella pneumoniae MTCC 109 after 24 hrs by disc diffusion technique; format: functional; in short: as §2
Candida albicans [16] = assay: Antifungal activity against 10^5 CFU/mL Candida albicans MTCC 183 after 48 hrs by disc diffusion technique; format: functional
Aspergillus fumigatus [17] = assay: Antifungal activity against 10^5 CFU/mL Aspergillus fumigatus MTCC 343 after 48 hrs by agar streak dilution method; format: functional; details: MTCC 343, 48 h; in short: as §1
Klebsiella pneumoniae [18] = assay: Antibacterial activity against 10^5 CFU/mL Klebsiella pneumoniae MTCC 109 after 24 hrs by agar streak dilution method; format: functional; details: MTCC 109, 24 h; in short: as §3
Aspergillus clavatus [19] = assay: Antifungal activity against 10^5 CFU/mL Aspergillus clavatus MTCC 1323 after 48 hrs by agar streak dilution method; format: functional; details: MTCC 1323, 48 h; in short: as §1
Salmonella typhi [20] = assay: Antibacterial activity against 10^5 CFU/mL Salmonella typhi MTCC 733 after 24 hrs by disc diffusion technique; format: functional, Salmonella enterica subsp. enterica serovar Typhi
In short: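 Disc diffusion. Mueller-Hinton agar autoclaved 120 °C 30 min, poured 5 mm deep. Surface swabbed with 10⁵ CFU/mL suspension […]. 6.25 mm filter-paper discs soaked in compound in DMSO; DMSO-only disc as blank. Incubated 37 ± 1 °C, 24 h for bacteria or 48 h for fungi. Ciprofloxacin and ketoconazole discs as reference drugs. Inhibition zone measured in mm.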

Bacillus cereus [21] = assay: Antibacterial activity against 10^5 CFU/mL Bacillus cereus MTCC 619 after 24 hrs by agar streak dilution method; format: functional; details: MTCC 619, 24 h; in short: as §3
Escherichia coli [22] = assay: Antibacterial activity against 10^5 CFU/mL Escherichia coli MTCC 739 after 24 hrs by agar streak dilution method; format: functional; details: MTCC 739, 24 h; in short: as §3
Aspergillus clavatus [23] = assay: Antifungal activity against 10^5 CFU/mL Aspergillus clavatus MTCC 1323 after 48 hrs by disc diffusion technique; format: functional
Shigella flexneri [24] = assay: Antibacterial activity against 10^5 CFU/mL Shigella flexneri MTCC 1457 after 24 hrs by agar streak dilution method; format: functional; details: MTCC 1457, 24 h; in short: as §3

| SMILES | MIC (Aspergillus niger [1]) [µg/mL] | inhibition zone (IZ) (Proteus vulgaris [2]) [mm] | inhibition zone (IZ) (Pseudomonas aeruginosa [3]) [mm] | inhibition zone (IZ) (Aspergillus fumigatus [4]) [mm] | MIC (Salmonella typhi [5]) [µg/mL] | inhibition zone (IZ) (Escherichia coli [6]) [mm] | inhibition zone (IZ) (Aspergillus niger [7]) [mm] | MIC (Pseudomonas aeruginosa [8]) [µg/mL] | MIC (Staphylococcus aureus [9]) [µg/mL] | inhibition zone (IZ) (Shigella flexneri [10]) [mm] | MIC (Proteus vulgaris [11]) [µg/mL] | MIC (Candida albicans [12]) [µg/mL] | inhibition zone (IZ) (Bacillus cereus [13]) [mm] | inhibition zone (IZ) (Staphylococcus aureus [14]) [mm] | GI50 (DU-145) [µM] | LC50 (concentration giving 50% net cell kill relative to time zero) (DU-145) [µM] | TGI (DU-145) [µM] | inhibition zone (IZ) (Klebsiella pneumoniae [15]) [mm] | inhibition zone (IZ) (Candida albicans [16]) [mm] | MIC (Aspergillus fumigatus [17]) [µg/mL] | also measured |
| --- | --- | --- | --- | --- | --- | --- | --- | --- | --- | --- | --- | --- | --- | --- | --- | --- | --- | --- | --- | --- | --- |
| N#Cc1ccc(Nc2nc(Oc3ccnc4ccccc34)nc(N3CCCCC3)n2)cc1C(F)(F)F | 100 (≈ 203 µM) | 14 | <10 | <10 | 100 (≈ 203 µM) | <10 | 12 | 100 (≈ 203 µM) | 100 (≈ 203 µM) | <10 | 100 (≈ 203 µM) | 100 (≈ 203 µM) | 14 | 11 | 94.9 | > 100 | > 100 | 15 | 12 | 100 (≈ 203 µM) | MIC (Klebsiella pneumoniae [18]): 100 µg/mL (≈ 203 µM); MIC (Aspergillus clavatus [19]): 100 µg/mL (≈ 203 µM); inhibition zone (IZ) (Salmonella typhi [20]): 12 mm; MIC (Bacillus cereus [21]): 100 µg/mL (≈ 203 µM); MIC (Escherichia coli [22]): 100 µg/mL (≈ 203 µM); inhibition zone (IZ) (Aspergillus clavatus [23]): 14 mm; MIC (Shigella flexneri [24]): 100 µg/mL (≈ 203 µM) |
| N#Cc1ccc(Nc2nc(Oc3ccnc4ccccc34)nc(N3CCOCC3)n2)cc1C(F)(F)F | 100 (≈ 203 µM) | 16 | <10 | <10 | 100 (≈ 203 µM) | <10 | 13 | 100 (≈ 203 µM) | 100 (≈ 203 µM) | <10 | 100 (≈ 203 µM) | 100 (≈ 203 µM) | <10 | 14 | 68.3 | > 100 | > 100 | 14 | 13 | 100 (≈ 203 µM) | MIC (Klebsiella pneumoniae [18]): 100 µg/mL (≈ 203 µM); MIC (Aspergillus clavatus [19]): 100 µg/mL (≈ 203 µM); inhibition zone (IZ) (Salmonella typhi [20]): 13 mm; MIC (Bacillus cereus [21]): 100 µg/mL (≈ 203 µM); MIC (Escherichia coli [22]): 100 µg/mL (≈ 203 µM); inhibition zone (IZ) (Aspergillus clavatus [23]): 13 mm; MIC (Shigella flexneri [24]): 100 µg/mL (≈ 203 µM) |
| N#Cc1ccc(Nc2nc(Oc3ccnc4ccccc34)nc(N3CCN(c4ccccc4)CC3)n2)cc1C(F)(F)F | 100 (≈ 176 µM) | 14 | <10 | <10 | 100 (≈ 176 µM) | <10 | <10 | 100 (≈ 176 µM) | 100 (≈ 176 µM) | <10 | 100 (≈ 176 µM) | 100 (≈ 176 µM) | <10 | 14 | > 100 | > 100 | > 100 | <10 | <10 | 100 (≈ 176 µM) | MIC (Klebsiella pneumoniae [18]): 100 µg/mL (≈ 176 µM); MIC (Aspergillus clavatus [19]): 100 µg/mL (≈ 176 µM); inhibition zone (IZ) (Salmonella typhi [20]): 13 mm; MIC (Bacillus cereus [21]): 100 µg/mL (≈ 176 µM); MIC (Escherichia coli [22]): 100 µg/mL (≈ 176 µM); inhibition zone (IZ) (Aspergillus clavatus [23]): <10 mm; MIC (Shigella flexneri [24]): 100 µg/mL (≈ 176 µM) |
| COc1cccc2c1C(=O)c1c(O)c3c(c(O)c1C2=O)C[C@@](O)(C(=O)CO)C[C@@H]3O[C@H]1C[C@H](N)[C@H](O)[C@H](C)O1 [DOXORUBICIN] | – | – | – | – | – | – | – | – | – | – | – | – | – | – | < 0.1 | – | > 100 | – | – | – | – |
